CHO parental Ca: ATP-evoked calcium signal inhibitors, parental CHO, primary screen, counter-screen for OX1R antagonist project, cell-based, fluorescence, Fluo-8 calcium dye | parental CHO-K1, ATP-induced calcium, Fluo-8 fluorescence | inhibition, % at 5.6 µM | 330,000 tested, 0.63% active | AID 463079, 2010;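 active means inhibition above that plate's mean sample inhibition plus 3 SD, cut at about 26% in these data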;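 further: 0% = ATP-challenged DMSO wells and 100% = DMSO wells without ATP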
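Material – parental CHO cells · Reagent – ATP stimulus · Compound – single nominal dose of 5.6 µM per compound · Detection – Fluo-8 fluorescence · Read-out basis – percent inhibition of calcium signal · Controls – ATP-challenged DMSO wells low, unchallenged DMSO wells high · Repeats – no replicates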
TAAR1 agonist: human TAAR1 agonists, primary screen, Fluo-8 calcium fluorescence, CHO RD-HGA16 cells. 360,000 tested, 0.99% active. Trace amine-associated receptor 1 (Homo sapiens), Q96RJ0. vehicle wells 0%, saturating PEA agonist 100%. activation, % at 3 µM;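 active means activation above the mean activation of all test compounds in the run plus 3 SD, cut at about 38% in these data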
Target sequence (Q96RJ0 whole entry, looked up): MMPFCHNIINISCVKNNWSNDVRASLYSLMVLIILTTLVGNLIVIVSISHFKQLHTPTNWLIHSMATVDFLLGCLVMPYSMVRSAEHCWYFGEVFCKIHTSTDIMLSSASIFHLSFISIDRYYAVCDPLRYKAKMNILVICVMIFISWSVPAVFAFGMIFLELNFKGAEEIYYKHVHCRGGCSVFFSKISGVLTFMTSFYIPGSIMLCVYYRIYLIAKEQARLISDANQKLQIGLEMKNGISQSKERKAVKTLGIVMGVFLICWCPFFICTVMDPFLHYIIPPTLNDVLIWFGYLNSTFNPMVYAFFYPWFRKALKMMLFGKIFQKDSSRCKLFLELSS
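Test system: RD-HGA16 (CHO) cells co-expressing Gα16 and hTAAR1 | Doses: Single dose, 3 µM | Schedule: 17-24 h seeding, 75 min 37 °C dye, 30 min RT | Evaluation: % activation from peak over basal fluorescence ratio, DMSO-to-PEA scaled | Technique: Kinetic Fluo-8 calcium fluorescence | Benchmarks: Low control DMSO, high control PEA (EC100)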
OX1R antag-1: OX1R (HCRTR1) antagonists, primary screen, fluorescence, CHO/OX1R cells, Fluo-8 calcium, orexin A; Orexin/Hypocretin receptor type 1 (Homo sapiens), O43613; Fluo-8 calcium fluorescence; inhibition, % at 5 µM; 330,000 tested, 0.43% active; AID 434989, 2010;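 active means inhibition above its plate's threshold, mean inhibition of all tested compounds on the plate plus 3 SD, cut at about 37% in these data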;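 further: 0% = orexin A challenge wells and 100% = SB-334867-A antagonist wells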
Target sequence (O43613 whole entry, looked up): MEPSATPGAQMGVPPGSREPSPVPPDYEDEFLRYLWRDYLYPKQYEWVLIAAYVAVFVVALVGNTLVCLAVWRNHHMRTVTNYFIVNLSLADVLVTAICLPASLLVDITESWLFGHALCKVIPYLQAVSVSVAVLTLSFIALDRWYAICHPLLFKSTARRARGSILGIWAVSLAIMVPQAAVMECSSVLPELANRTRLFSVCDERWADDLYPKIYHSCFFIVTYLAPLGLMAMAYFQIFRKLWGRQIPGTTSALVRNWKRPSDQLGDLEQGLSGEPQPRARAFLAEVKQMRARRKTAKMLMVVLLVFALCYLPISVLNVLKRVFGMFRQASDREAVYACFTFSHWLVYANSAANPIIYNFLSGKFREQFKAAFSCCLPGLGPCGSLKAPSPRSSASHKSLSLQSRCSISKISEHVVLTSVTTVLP
GPR7 antag: GPR7 receptor antagonists, primary screen, cell-based, fluorescence, single concentration; AID 1861, 2009; GPR7-expressing cells, fluorescence antagonist assay; 290,000 tested, 1.1% active; inhibition, % at 4.4 µM; Neuropeptides B/W receptor type 1 (Homo sapiens), P48145; in the data active means inhibition above about 16%, passing the limit was not always enough;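 further: cells stimulated with the agonist NPW; 0% = agonist with vehicle and 100% = vehicle without agonist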
OX1R antag-2: antagonists of human orexin 1 receptor (OX1R). inhibition, % at 6.6 µM. Orexin/Hypocretin receptor type 1 (Homo sapiens), O43613. OX1R-expressing cells, FRET antagonist read-out. 330,000 tested, 1.8% active. AID 485270, 2010; in the data active means inhibition mostly above about 38%, no sharp cut-off; inactive means mostly below about 40%;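 further: 0% = agonist challenge alone and 100% = reference antagonist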
TAAR1 antag: human TAAR1 antagonists, primary screen, Fluo-8 calcium fluorescence, CHO RD-HGA16 cells; Trace amine-associated receptor 1 (Homo sapiens), Q96RJ0; antagonist; inhibition, % at 3 µM; 360,000 tested, 1.5% active; AID 624466, 2012;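 active means inhibition above a per-plate cutoff, the mean inhibition of test compounds on that plate plus 3 SD, cut at about 49% in these data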;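 further: 0% = DMSO plus EC80 beta-PEA response and 100% = DMSO alone without agonist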
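System: RD-HGA16 CHO cells with stable hTAAR1 and Gα16 | Probe or stimulus: EC80 β-phenethylamine stimulus | Dosing: 3 µM, single point | Times: Dye loading 75 min at 37 °C, then 30 min room temperature | Measured by: Fluo-8 calcium-sensitive fluorescence | Read-out basis: % inhibition of agonist calcium response | Replicates: n of 1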
An asterisk follows results filed as active; . = no result given. The list is not random: actives were taken first. Their share in the collection is about 4.6%.

SMILES | CHO parental Ca | TAAR1 agonist | OX1R antag-1 | GPR7 antag | OX1R antag-2 | TAAR1 antag
Cc1ccc(C)c(S(=O)(=O)N2CCN(C(=O)C3CCN(c4ncnc5sc(C)c(C)c45)CC3)CC2)c1 | -2.9 | 4.9 | 16.6 | . | -1.3 | 58.6*
NC(=S)N=Nc1c(O)[nH]c2ccccc12 | -3.9 | 1.1 | -8.9 | -6.8 | 26.3 | 7.0
CC(C)(C)c1ccc(OCc2ccc(C(=O)N/N=C/c3ccc(O)c(O)c3)cc2)cc1 | 3.6 | 16.3 | -10.4 | -6.1 | 10.6 | 53.0*
O=C(O)[C@@H]1C[C@@H](O)CN1 | . | 0.9 | . | . | . | 6.0
O=[N+]([O-])c1cccc(-c2ccc(/C=N/n3c(-c4ccccc4)n[nH]c3=S)o2)c1 | -8.7 | 1.9 | -2.0 | 9.5 | 11.6 | -2.5
O=C1c2c(-c3ccc(Br)cc3)noc2CCN1Cc1cn(Cc2cccnc2)nn1 | . | 0.1 | . | . | . | -21.3
Cc1cccc(NS(=O)(=O)c2ccc(NC(=O)CN(c3cc([N+](=O)[O-])ccc3C)S(C)(=O)=O)cc2)c1 | 20.2 | 2.4 | 14.6 | 65.8* | 14.5 | 6.1
COc1ccccc1C(=O)NC(=O)CSc1nncn1C | 39.9* | 4.9 | 0.7 | . | -5.3 | -26.2
C(=NOCc1ccccc1)c1ccncc1 | . | -0.1 | . | . | . | -20.1
N#Cc1c(Cl)nsc1NC(=O)c1ccccc1 | 7.0 | 16.3 | -4.6 | 2.8 | 61.2* | -1.7
Cc1ccc(NC(=O)CC(C)c2ccccc2)cc1S(=O)(=O)N1CCOCC1 (stereo unspecified) | -11.7 | 6.5 | 3.9 | . | 37.3* | -3.3
Cc1cccn2c(=O)c3cc(C(=O)NCc4ccc(F)cc4)c(=N)n(CC4CCCO4)c3nc12 (stereo unspecified) | -14.2 | 3.1 | -16.7 | -4.9 | 22.5 | -26.0
Cc1ccc2c(c1)c1c(n2CC(O)CNC(C)(C)C)CCCC1 (stereo unspecified) | . | 10.0 | . | 21.4* | . | 0.0
O=C(Nc1ccc(Cl)c(Cl)c1)Nc1ccc(Br)cc1F | 35.5* | 16.0 | 31.8 | -3.4 | 49.8 | -19.6
CC(=O)NCCNc1nc2cc(-c3cccc(C(F)(F)F)c3)sc2c(=O)n1C | . | 4.0 | . | . | . | 4.1
CCOC(=O)C1=CCN(S(=O)(=O)c2ccccc2Cl)C1c1ccccc1 (stereo unspecified) | . | 1.3 | . | . | . | 26.6
C=CCn1c(=N)c(C(=O)NCCCOC)cc2c(=O)n3cc(C)ccc3nc21 | -10.3 | 3.7 | -10.4 | -6.1 | 57.6* | -1.8
c1ccc2c(-c3ccc4nncn4c3)cncc2c1 | . | 1.2 | . | . | . | 1.4
Clc1ccc(CSc2nncn2-c2ccc3c(c2)OCCO3)cc1 | -11.3 | 8.1 | -2.0 | 18.8* | 12.6 | -22.3
CCOC(=O)c1c(Nc2ccc(OC)cc2)n[nH]c1C | . | -2.2 | . | . | . | -0.9
Cc1cc(Br)c2nc(-c3ccc(Cl)cc3)c(Cc3cccc(Cl)c3)n2c1 | . | 0.6 | . | . | . | -7.4
Nc1[nH]c(C(=O)c2ccccc2)c(-c2ccc(Cl)cc2)c1C(=O)c1c[nH]c2ccc(F)cc12 | . | 4.9 | . | . | . | -32.9
CCCS(=O)(=O)NC(=O)C1(C)CCN(C(=O)c2ccccc2OC(F)(F)F)C1 (stereo unspecified) | . | 1.6 | . | . | . | -9.7
Cc1nc(N2CCN(c3ccccn3)CC2)c2c(C)c(C(=O)Nc3ccc(Cl)cc3)sc2n1 | -2.2 | 4.1 | -12.6 | -5.4 | 5.7 | -22.4
Cc1ccccc1Nc1nc(N)nc(CSc2nc3ccccc3c(=O)n2C)n1 | -15.8 | 13.2 | -28.3 | 0.3 | 2.2 | 59.3*
SMILES | CHO parental Ca | TAAR1 agonist | OX1R antag-1 | GPR7 antag | OX1R antag-2 | TAAR1 antag
COc1ccc(S(=O)(=O)N(C)C[C@H]2Oc3c(NC(=O)Nc4ccccc4)cccc3C(=O)N([C@H](C)CO)C[C@@H]2C)cc1 | . | 11.7 | . | . | . | 57.5*
Cc1cc(N2CCN(CC(C)(C)O)C[C@@H]2C)ccc1N1CCN(Cc2ccccc2)[C@@H](C)C1 | . | 1.7 | . | . | . | -35.5
Cc1nc2ccccc2c(=O)n1-c1cccc(NC(=O)c2cccs2)c1 | -12.8 | -1.2 | -19.3 | . | 23.7 | -28.1
CC(OC(=O)c1cc(-c2cccnc2)nc2ccccc12)C(=O)Nc1ccc2ccccc2c1 (stereo unspecified) | -25.1 | 9.3 | -22.3 | -2.5 | 19.6 | 50.7*
COc1ccc(NC(=O)CC(C)c2ccccc2)cc1S(=O)(=O)N1CCOCC1 (stereo unspecified) | -15.7 | 9.9 | -17.9 | . | 4.1 | -9.9
Cc1ccc(OCCCCN2CCc3ccccc3C2)cc1 | -21.3 | 40.5* | -34.4 | -19.0 | 14.5 | -17.8
CCCCCCCCN1C(=O)[C@H](CC(=O)N2CCOCC2)C[C@@]2(C(=O)OC)CC(C)(C)CC=C12 | . | 8.9 | . | . | . | -21.4
O=C(Cc1cccs1)Nc1nnc(CCc2ccccc2)s1 | -12.0 | 9.6 | -23.3 | 14.4* | -1.4 | -9.4
CCOC(=O)c1c(CSc2ccccc2)n(C)c2cc(Br)c(OCC(O)CNC(CO)(CO)CO)cc12 (stereo unspecified) | 89.8* | 1.9 | 45.2 | -9.7 | 12.9 | 29.1
O=C(Cc1cccs1)NCCSc1c(-c2ccc(Cl)cc2)[nH]c2ccccc12 | -3.2 | 1.0 | -19.8 | 19.2* | 13.8 | 49.0*
O=C(Oc1cccc(C(=S)N2CCOCC2)c1)c1cccc([N+](=O)[O-])c1 | -11.7 | 12.2 | -18.9 | -1.2 | 17.2 | -0.5
O=C(Nc1ccc(F)cc1)c1ccccc1F | -8.0 | 9.5 | 3.9 | -7.3 | -1.4 | -2.0
Cc1nc2ccccc2nc1SCC(=O)c1ccccc1 | 52.0* | 2.7 | 16.7 | -5.2 | 39.1 | 13.0
COc1cccc(COC(=O)Nc2ccccc2)c1OC | . | -0.8 | . | . | . | -13.9
CC1=C/C(=N\OS(=O)(=O)c2ccccc2)C(C)=CC1=O | 82.0* | . | 93.0* | 72.8* | 102.3* | .
CCOC(=O)CC1C(=O)NCCN1C(=O)c1ccc(F)cc1F (stereo unspecified) | -5.4 | 14.3 | -16.2 | -3.6 | 6.5 | -7.3
Cc1cc(Nc2ccccc2)nc(N2CCOCC2)n1 | -7.9 | 40.8* | -2.7 | 21.7 | 1.8 | -16.9
COc1cc(Cl)ccc1OC1(C)CCN(Cc2ccc3ccccc3c2)C1 (stereo unspecified) | . | 3.8 | . | . | . | -29.2
CC(C)C(=O)N1CCCC1(C)C(=O)NCc1ccc(Cl)cc1 (stereo unspecified) | . | -0.4 | . | . | . | 4.6
COc1cc(/C=N/NC(=O)c2nnn(-c3nonc3N)c2C(C)C)ccc1OCc1ccc(F)cc1 | 48.8* | 1.0 | 34.9 | 6.8 | 7.9 | 7.5
